Measurements: ChEMBL document CHEMBL6083223, “Development of di-arylated 1,2,4-triazole-based derivatives as therapeutic agents against breast cancer: synthesis and biological evaluation” (RSC Med Chem, 2024)
One block for each molecule: values may come before it. Activity calls are given as the source filed them. No cut-off for these calls is given here.

Key:
[1] = tested on: MCF7; assay: Antiproliferative activity against human MCF7 cells assessed as inhibition of cell growth at 10 uM incubated for 48 hrs by MTT assay; format: functional
Procedure, shortened: (§1)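 Single-concentration screen: cells (ATCC; 37 °C, 5% CO₂) seeded at 4 × 10⁴ per well, adhered overnight, then treated 48 h at 10 μM. Medium removed, MTT (2.5 mg mL⁻¹) added for 4 h, formazan dissolved in DMSO, absorbance read at 570 nm; percent inhibition versus untreated cells.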

[2] = tested on: MDA-MB-231; assay: Antiproliferative activity against human MDA-MB-231 cells assessed as inhibition of cell growth at 10 uM incubated for 48 hrs by MTT assay; format: functional; procedure, shortened: as §1
[3] = tested on: ZR-75-1; assay: Antiproliferative activity against human ZR-75-1 cells assessed as inhibition of cell growth at 10 uM incubated for 48 hrs by MTT assay; format: functional; procedure, shortened: as §1
[4] = tested on: ZR-75-1; assay: Antiproliferative activity against human ZR-75-1 cells assessed as inhibition of cell growth at 1 uM incubated for 48 hrs by MTT assay; format: functional
Procedure, shortened: (§2)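 Positive-control reference measured alongside the single-concentration screen: cells seeded at 4 × 10⁴ per well, adhered overnight, exposed 48 h to doxorubicin at 1 μM. MTT (2.5 mg mL⁻¹) added for 4 h, formazan dissolved in DMSO, absorbance at 570 nm; percent growth inhibition relative to untreated cells.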

[5] = tested on: MDA-MB-231; assay: Antiproliferative activity against human MDA-MB-231 cells assessed as inhibition of cell growth incubated for 48 hrs by MTT assay; format: functional, cell-based; details: MDA-MB-231, 48 h
[6] = tested on: ZR-75-1; assay: Antiproliferative activity against human ZR-75-1 cells assessed as inhibition of cell growth incubated for 48 hrs by MTT assay; format: functional, cell-based; details: ZR-75-1, 48 h
[7] = tested on: MDA-MB-231; assay: Antiproliferative activity against human MDA-MB-231 cells assessed as inhibition of cell growth at 1 uM incubated for 48 hrs by MTT assay; format: functional; procedure, shortened: as §2
[8] = tested on: MCF7; assay: Antiproliferative activity against human MCF7 cells assessed as inhibition of cell growth at 1 uM incubated for 48 hrs by MTT assay; format: functional; procedure, shortened: as §2
[9] = Intrinsic clearance in dog liver microsomes measured per mg protein; format: ADME, Canis lupus familiaris, Microsome; details: read-out: CLH
Procedure, shortened: (§3)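 Substrate depletion: microsomes (0.5 mg mL⁻¹ protein) in 100 mM PBS pH 7.4, 3.3 mM MgCl₂, 1.2 mM NADPH, preincubated 5 min at 37 °C; compound spiked at 5 μM, sampled at 0, 15 and 30 min. Quenched with cold acetonitrile containing diazepam internal standard, LC-MS/MS; triplicate. Log-linear plot of remaining substrate (0 min = 100%) gives parameters.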

[10] = tested on: MCF7; assay: Increase in reactive oxygen species production in human MCF7 cells treated with higher concentrations by DCFH-DA staining based fluorescence microscopic analysis; format: functional, cell-based
[11] = tested on: MCF7; assay: Induction of autophagy in human MCF7 cells assessed as increase in autophagosome production at 5 to 20 uM by acridine orange staining based fluorescence microscopic analysis; format: functional, cell-based; details: dose 5-20 µM
Procedure, shortened: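 MCF-7 cells treated at 5, 10 and 20 μM, then stained with 200 nM acridine orange for 10 min at 37 °C and imaged by fluorescence microscopy.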

[12] = Half life in dog liver microsomes; format: ADME, Canis lupus familiaris, Microsome; procedure, shortened: as §3
[13] = Half life in human liver microsomes; format: ADME, Microsome; procedure, shortened: as §3
[14] = Half life in rat liver microsomes; format: ADME, Microsome; procedure, shortened: as §3
[15] = tested on: MCF7; assay: Induction of apoptosis in human MCF7 cells assessed as increase in Bax protein expression at 5 to 20 uM incubated for 48 hrs by western blot analysis; format: functional, cell-based; details: dose 5-20 µM
Procedure, shortened: (§4)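 MCF-7 cells (1 × 10⁶ per 100 mm dish, RPMI 1640 with 10% FBS) treated 48 h at 5, 10, 15 and 20 μM, 37 °C. RIPA lysates, Bradford-quantified, 50 μg per lane on SDS-PAGE, PVDF transfer, 5% BSA/TBST block; probed for cleaved PARP (1:1000) and Bax (1:400), band densitometry.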

[16] = tested on: MCF7; assay: Induction of apoptosis in human MCF7 cells assessed as disruption of mitochondrial […] membrane potential by measuring decrease in fluorescence intensity at 5 to 20 uM incubated for 30 mins by Rhodamine123 staining based fluorescence microscopic analysis; format: functional, cell-based; details: dose 5-20 µM
Procedure, shortened: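 MCF-7 cells treated at 5, 10 and 20 μM; rhodamine 123 (1 μg) added 30 min before the end of treatment, cells rinsed with PBS and examined under a fluorescence microscope for loss of mitochondrial fluorescence.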

[17] = Intrinsic clearance in mouse liver microsomes measured per mg protein; format: ADME, Microsome; procedure, shortened: as §3
[18] = Metabolic stability of the compound in monkey liver microsomes at 5 uM measured for 30 mins in absence of NADPH by substrate depletion method based LC-MS/MS analysis; format: ADME, Macaca mulatta, Microsome; details: rhesus monkey, 0.5 h
Procedure, shortened: (§5)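 NADPH-free control incubations: microsomes (0.5 mg mL⁻¹) in 100 mM PBS pH 7.4 with 3.3 mM MgCl₂, no NADPH, 37 °C; compound 5 μM, 0–30 min. Acetonitrile quench with diazepam internal standard, LC-MS/MS; percent remaining versus 0 min, triplicate.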

[19] = tested on: MCF7; assay: Induction of apoptosis in human MCF7 cells assessed as increase in cleaved PARP protein expression at 5 to 20 uM incubated for 48 hrs by western blot analysis; format: functional, cell-based; details: dose 5-20 µM; procedure, shortened: as §4
[20] = Metabolic stability of the compound in dog liver microsomes at 5 uM measured for 30 mins in absence of NADPH by substrate depletion method based LC-MS/MS analysis; format: ADME, Canis lupus familiaris, Microsome; details: 0.5 h; procedure, shortened: as §5
[21] = Half life in monkey liver microsomes; format: ADME, Macaca mulatta, Microsome; details: rhesus monkey; procedure, shortened: as §3
[22] = Cytotoxicity against human MCF-10A cells assessed as inhibition of cell growth incubated for 24 hrs by MTT assay; format: toxicity, cell-based
Procedure, shortened: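 Non-tumorigenic MCF-10A breast epithelial cells in 96-well plates (5% CO₂) exposed 24 h to 10, 50 and 100 μM. MTT (2.5 mg mL⁻¹) for 4 h, formazan dissolved in DMSO, absorbance at 570 nm; percent growth inhibition calculated to estimate IC50.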

[23] = Metabolic stability of the compound in mouse liver microsomes at 5 uM measured for 30 mins in absence of NADPH by substrate depletion method based LC-MS/MS analysis; format: ADME, Microsome; details: 0.5 h; procedure, shortened: as §5
[24] = tested on: MCF7; assay: Antiproliferative activity against human MCF7 cells assessed as inhibition of cell growth incubated for 48 hrs by MTT assay; format: functional, cell-based; details: MCF7, 48 h
Procedure, shortened: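 MCF-7 exposed 48 h to 0.625, 1.25, 2.5, 5, 10, 20 and 40 μM. MTT (2.5 mg mL⁻¹) added for 4 h, medium removed, formazan solubilized in DMSO, absorbance at 570 nm; percent growth inhibition calculated and IC50 derived.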

[25] = Intrinsic clearance in monkey liver microsomes measured per mg protein; format: ADME, Macaca mulatta, Microsome; details: rhesus monkey; procedure, shortened: as §3
[26] = Metabolic stability of the compound in rat liver microsomes at 5 uM measured for 30 mins in absence of NADPH by substrate depletion method based LC-MS/MS analysis; format: ADME, Microsome; details: 0.5 h; procedure, shortened: as §5
[27] = Metabolic stability of the compound in human liver microsomes at 5 uM measured for 30 mins in absence of NADPH by substrate depletion method based LC-MS/MS analysis; format: ADME, Microsome; details: 0.5 h; procedure, shortened: as §5
[28] = Intrinsic clearance in rat liver microsomes measured per mg protein; format: ADME, Microsome; details: read-out: CLH; procedure, shortened: as §3
[29] = Intrinsic clearance in human liver microsomes measured per mg protein; format: ADME, Microsome; procedure, shortened: as §3
[30] = Half life in mouse liver microsomes; format: ADME, Microsome; procedure, shortened: as §3

SMILES: COc1ccc(-n2cnc(-c3ccc(F)c(F)c3)n2)cc1OC
inhibition at 10 µM [1]: 16.1%
inhibition at 10 µM [2]: 7.98%

SMILES: c1ccc2c(-c3ncn(-c4ccc5c(c4)OCO5)n3)cccc2c1
inhibition at 10 µM [1]: 5.71%
inhibition at 10 µM [2]: 15.3%

SMILES: COc1ccc(-c2ncn(-c3cc(OC)c(OC)c(OC)c3)n2)cn1
inhibition at 10 µM [1]: 35.9%
inhibition at 10 µM [3]: 4.95%
inhibition at 10 µM [2]: 5.25%

SMILES: COc1cc(-n2cnc(-c3cccc(C=O)c3)n2)cc(OC)c1OC
inhibition at 10 µM [1]: 13.4%
inhibition at 10 µM [2]: 22.6%

SMILES: COc1cc(-n2cnc(-c3ccc(F)c(F)c3)n2)cc(OC)c1OC
inhibition at 10 µM [1]: 23.3%
inhibition at 10 µM [2]: 23.4%

SMILES: COc1ccc(-n2cnc(-c3cccc(C(F)(F)F)c3)n2)cc1OC
inhibition at 10 µM [1]: 18.4%
inhibition at 10 µM [2]: 12.8%

SMILES: COc1ccc(-n2cnc(-c3ccc(Cl)cc3)n2)cc1OC
inhibition at 10 µM [1]: 9.2%
inhibition at 10 µM [3]: 0%
inhibition at 10 µM [2]: 0%

IC50 [5]: 1.7 µM
SMILES: COc1cccc2c1C(=O)c1c(O)c3c(c(O)c1C2=O)C[C@@](O)(C(=O)CO)C[C@@H]3O[C@H]1C[C@H](N)[C@H](O)[C@H](C)O1 [DOXORUBICIN]
inhibition at 1 µM [4]: 45.5%
IC50 [6]: 1.2 µM
inhibition at 1 µM [7]: 37.9%
inhibition at 1 µM [8]: 45.5%

microsomal CLint [9]: > 53 µL/min/mg
half-life [12]: < 30 min
half-life [13]: > 60 min
half-life [14]: < 30 min
IC50 [5]: 17 µM
microsomal CLint [17]: 41 µL/min/mg
Stability [18]: Stable
Stability [20]: Stable
half-life [21]: 60 min
Stability [23]: Stable
IC50 [24]: 4.8 µM
microsomal CLint [25]: 23 µL/min/mg
Stability [26]: Stable
Stability [27]: Stable
microsomal CLint [28]: > 86.1 µL/min/mg
microsomal CLint [29]: 13 µL/min/mg
half-life [30]: 34 min
SMILES: COc1ccc(-c2ncn(-c3cc(OC)c(OC)c(OC)c3)n2)cc1F
Activity [10]: Active
inhibition at 10 µM [1]: 51.3%
Activity [11]: Active
inhibition at 10 µM [3]: 6.41%
Activity [15]: Active
Activity [16]: Active
IC50 [6]: 34 µM
Activity [19]: Active
inhibition at 10 µM [2]: 32.1%
IC50 at 24 h [22]: > 100 µM

SMILES: COc1ccc(-c2ncn(-c3cc(OC)c(OC)c(OC)c3)n2)cc1OC
inhibition at 10 µM [1]: 28.9%
inhibition at 10 µM [2]: 23.5%

SMILES: COc1cc(-n2cnc(-c3ccc(F)cc3)n2)cc(OC)c1OC
inhibition at 10 µM [1]: 20.2%
inhibition at 10 µM [2]: 23.1%
